Publication PMC8873552 (Chemical Science, 2021)

Tests used:
[1] = Reaction kinetics of acrolein–azide 1,3-dipolar cycloaddition; type: physicochemical
[2] = tested on: A549 cell xenograft-bearing nude mice; assay: Intratumor therapy of xenograft mice; type: in vivo, mouse; settings: intratumoral, 120 nmol
Method in brief: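 Nude mice bearing A549 xenografts received intratumoral injections once daily for 12 days. Comparison groups were vehicle, the azide control, the phenyl-azide conjugate and free drug. Tumour growth, body weight and survival were monitored.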

[3] = tested on: A549 cell xenograft-bearing nude mice; assay: Intravenous therapy of xenograft mice; type: in vivo, mouse; settings: 240 nmol; for survival: every three days for ten days; for tumor growth: every three days for ten days (four injections)
Method in brief: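 Nude mice bearing A549 xenografts were injected intravenously every three days over ten days, four injections in total, at twice the intratumoral concentration. Comparison groups matched the intratumoral study. Tumour growth and body weight were monitored.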

[4] = In vivo drug release analysis; parameters: species or system mouse; settings: two hours after intratumoral administration
Method in brief: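 A549 xenograft-bearing nude mice were dosed intratumorally. Two hours later, tumour and urine extracts were analysed by RP-HPLC for intact prodrug and free drug.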

## [N-]=[N+]=Nc1ccccc1 [Compound 1a, phenyl azide]
[1]; formation of triazoline 3a
  second-order rate constant (k), reaction with acrolein to give triazoline 3a: 0.039 M⁻¹ min⁻¹

## CC(C)c1cccc(C(C)C)c1N=[N+]=[N-] [Compound 1d, 2,6-diisopropylphenyl azide]
[1]; formation of 4d
  second-order rate constant (k), formation of 4-formyl-1,2,3-triazole 4d: 0.057 M⁻¹ min⁻¹
[1]; formation of heterocycle 6
  second-order rate constant (k), reaction with acrolein to give heterocycle 6: 0.38 M⁻¹ min⁻¹
[1]; times faster
  rate ratio, formation of heterocycle 6 versus 4-formyl-1,2,3-triazole 4d: 6.6 times
[1]; times higher
  rate constant ratio, 1d to heterocycle 6 versus 1a to triazoline 3a: 9.7 times

## Cc1cc(C(C)C)c(N=[N+]=[N-])c(C(C)C)c1 [Compound 9, 4-methyl-2,6-diisopropyl-phenyl azide]
[2]; every day for 12 days
  survival: survived less than twelve days after treatment
  tumor growth: does not retard the tumor growth
[2]; in two weeks
  tumor size: 900 mm^3
[3]; by two weeks
  tumor size: 800 mm^3
[3]
  survival: survived less than three weeks after treatment
  tumor growth: does not have any effect

## CO[C@@]12[C@H](COC(N)=O)C3=C(C(=O)C(C)=C(N)C3=O)N1C[C@@H]1N[C@@H]12 [MMC, mitomycin C]
[2]; every day for 12 days
  body weight: more body weight loss
  survival: survived less than five days after treatment
  tumor growth: significantly inhibits tumor growth
[2]; post-treatment day 4
  inflammation and ADRs: inflammation on the whole body
[3]; every three days
  body weight: the body weight loss was very drastic
[3]
  survival: could not survive before the fourth injection
  tumor growth: significantly inhibited tumor growth
[3]; tenth day of treatment
  inflammation: inflammation in the tail area
[4]
  compound detected in tumor extract: the free drug could not be detected from the tumor
  compound detected in urine extract: the secreted MMC drug was present in the urine
